Here are results for three molecules from article PMC6044901 (ACS Omega, 2018).

The nature of data set [1]: PK after iv injection in mice. The conditions noted are these: iv 1 mg/kg, GLP-1 ELISA, T1/2 elim unavailable. The format is in vivo. A digest of the protocol: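 Male ICR mice, 6 weeks old, n = 3, given a single iv injection: 1 mg/kg as GLP-1 peptide-equivalent weight for screening, or 300 nmol/kg. Tail-vein blood taken at 0, 12, 24, 48, 72, 96, 120 and 144 h; plasma stored at −80 °C. Active GLP-1 ELISA with a four-parameter logistic standard curve. Half-life computed; mean of three measurements.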

Data set [2] is described as follows: PK after sc injection in mice. In kind it is in vivo. The conditions noted are these: male, Crl:CD1 (ICR), mouse, plasma, 100 nmol/kg. In short, it runs like this: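 Male ICR mice, 6 weeks old, n = 3, given a single sc injection: test compound at 100 or 300 nmol/kg, or liraglutide at 100 nmol/kg. Tail-vein plasma sampled at 0–144 h (0, 12, 24, 48, 72, 96, 120, 144 h) and stored at −80 °C. Active GLP-1 ELISA with a four-parameter logistic fit. Bioavailability from sc and iv dosing run in parallel.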

The conditions of data set [3]: iv; cited from earlier work.
For data set [4] the following is noted: nonhuman primate; cited from earlier work.

In general, MRT refers to a mean duration of stay, worked out from the concentration-time curve. Consider `CCCCCCCCCCCCCCCC(=O)N[C@@H](CCC(=O)NCCCC[C@H](NC(=O)[C@H](C)NC(=O)[C@H](C)NC(=O)[C@H](CCC(N)=O)NC(=O)CNC(=O)[C@H](CCC(=O)O)NC(=O)[C@H](CC(C)C)NC(=O)[C@H](Cc1ccc(O)cc1)NC(=O)[C@H](CO)NC(=O)[C@H](CO)NC(=O)[C@@H](NC(=O)[C@H](CC(=O)O)NC(=O)[C@H](CO)NC(=O)[C@@H](NC(=O)[C@H](Cc1ccccc1)NC(=O)[C@@H](NC(=O)CNC(=O)[C@H](CCC(=O)O)NC(=O)[C@H](C)NC(=O)[C@@H](N)Cc1cnc[nH]1)[C@@H](C)O)[C@@H](C)O)C(C)C)C(=O)N[C@@H](CCC(=O)O)C(=O)N[C@@H](Cc1ccccc1)C(=O)N[C@H](C(=O)N[C@@H](C)C(=O)N[C@@H](Cc1c[nH]c2ccccc12)C(=O)N[C@@H](CC(C)C)C(=O)N[C@H](C(=O)N[C@@H](CCCNC(=N)N)C(=O)NCC(=O)N[C@@H](CCCNC(=N)N)C(=O)NCC(=O)O)C(C)C)[C@@H](C)CC)C(=O)O` [liraglutide, reference compound], for which the “plasma immunoreactive GLP-1 level at 48 h after iv injection” value in data set [1] is reported as “below the detection limit”. The same molecule yielded an MRT in data set [2] of 15.5 h.
Glucagon-like peptide-1 [GLP-1]: the “half-life (T1/2 elim) injected intravenously” value in data set [3] is recorded as not above 2 min.

B1: 99 kDa HPN-conjugated G-CSF: 99 kDa heparosan-conjugated G-CSF, ref 39 (conjugate, UniProt P09919 31-207, looked up)
Granulocyte …: TPLGPASSLPQSFLLKCLEQVRKIQGDGAALQEKLVSECATYKLCHPEELVLLGHSLGIPWAPLSSCPSQALQLAGCLSQLHSGLFLYQGLLQALEGISPELGPTLDTLQLDVADFATTIWQQMEELGMAPALQPTQGAMPAFASAFQRRAGGVLVASHLQSFLEVSYRVLRHLAQP
modifications: 99 kDa heparosan conjugate
As to B1, the T1/2 elim in data set [4] is 190 h.
